Assay results: ChEMBL document CHEMBL2046342, “Re-engineering aryl methylcarbamates to confer high selectivity for inhibition of Anopheles gambiae versus human acetylcholinesterase” (2012)
Values after ≈ are worked out from the molar mass of the structure shown.

What was measured:
[1] = molecular target: Acetylcholinesterase (Homo sapiens) (UniProt P22303); assay: Inhibition of human recombinant AChE after 6 mins by Ellman assay
How it was run: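 Recombinant human AChE was assayed by Ellman method for time-dependent inactivation at fixed inhibitor concentrations. Pseudo-first-order kobs was taken from ln(v/v0) vs incubation time. Three or more inhibitor levels gave kobs vs [I], and its linear slope gave apparent ki (mM⁻¹ min⁻¹). DMSO was held at 0.1% (v/v) final.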

[2] = molecular target: Acetylcholinesterase (Anopheles gambiae) (UniProt Q869C3); assay: Inhibition of Anopheles gambiae AChE expressed in Escherichia coli after 6 mins by Ellman assay
Acetylcholinesterase (Anopheles gambiae), sequence (Q869C3 39-737 limits assumed): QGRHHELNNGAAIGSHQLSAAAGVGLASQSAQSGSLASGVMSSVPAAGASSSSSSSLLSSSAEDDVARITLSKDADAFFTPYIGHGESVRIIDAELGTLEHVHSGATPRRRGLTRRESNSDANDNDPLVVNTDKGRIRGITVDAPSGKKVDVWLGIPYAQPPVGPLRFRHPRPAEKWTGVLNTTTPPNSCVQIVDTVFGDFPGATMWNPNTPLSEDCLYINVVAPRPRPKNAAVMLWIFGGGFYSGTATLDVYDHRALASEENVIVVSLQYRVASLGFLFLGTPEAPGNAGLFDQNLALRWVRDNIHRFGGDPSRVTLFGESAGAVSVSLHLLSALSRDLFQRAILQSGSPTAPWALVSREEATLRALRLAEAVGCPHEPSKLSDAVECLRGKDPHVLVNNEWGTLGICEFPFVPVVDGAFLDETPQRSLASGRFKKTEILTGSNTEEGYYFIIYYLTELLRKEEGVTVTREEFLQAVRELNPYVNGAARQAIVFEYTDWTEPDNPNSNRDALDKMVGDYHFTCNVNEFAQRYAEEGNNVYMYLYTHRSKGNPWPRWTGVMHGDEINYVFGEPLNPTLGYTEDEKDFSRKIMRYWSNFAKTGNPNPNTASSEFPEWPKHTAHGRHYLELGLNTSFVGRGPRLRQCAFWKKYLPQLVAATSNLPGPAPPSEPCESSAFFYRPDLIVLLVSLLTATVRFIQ
How it was run: (§1)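 Time-dependent inactivation of recombinant AgAChE (purified to 2,500 ± 100 U/mg) monitored by Ellman assay. Residual velocity (v/v0) was measured against incubation time at fixed inhibitor levels, and kobs came from the ln(v/v0) vs t slope. kobs at three or more [I] was plotted against [I], and the linear slope gave apparent second-order ki (mM⁻¹ min⁻¹). Final DMSO was constant at 0.1% (v/v).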

Anopheles gambiae [3] = assay: Toxicity in Anopheles gambiae G3 assessed as mortality treated as tarsal contact using dried filter papers after 24 hrs; type: functional; details: G3, 24 h
[4] = Selectivity ratio of Ki for Anopheles gambiae AChE to Ki for human recombinant AChE
How it was run: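 Ratio ki(Ag)/ki(h) of apparent second-order inactivation constants, both from Ellman-assay kobs vs [I] slopes using purified recombinant AgAChE and recombinant hAChE. Error in the ratio was computed by standard propagation of error.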

Anopheles gambiae [5] = assay: Toxicity in anesthetized Anopheles gambiae G3 assessed as mortality treated as topical application assessed per mosquito after 24 hrs; type: functional
[6] = molecular target: Acetylcholinesterase (Anopheles gambiae) (UniProt Q869C3); assay: Inhibition of Anopheles gambiae AChE; details: concentration not given here; how it was run: as §1
Anopheles gambiae [7] = assay: Toxicity in Anopheles gambiae G3 assessed as mortality at 1000 ug/ml treated as tarsal contact using dried filter papers after 24 hrs; type: functional
How it was run: (§2)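 Tarsal contact assay. Filter papers were treated with ethanolic carbamate solutions and dried, and adult Anopheles gambiae were exposed for 1 h. Mortality was scored after 24 h. Concentrations refer to the solutions used to treat the papers.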

[8] = Selectivity ratio of Torpedo californica AChE to human AChE
[9] = molecular target: Acetylcholinesterase (Anopheles gambiae) (UniProt Q869C3); assay: Inhibition of Anopheles gambiae AChE at 6 uM after 1 hr
Anopheles gambiae [10] = assay: Toxicity in Anopheles gambiae G3 assessed as mortality at 250 ug/ml treated as tarsal contact using dried filter papers after 24 hrs; type: functional; how it was run: as §2

Acetylcholinesterase (Homo sapiens), sequence (P22303 whole entry): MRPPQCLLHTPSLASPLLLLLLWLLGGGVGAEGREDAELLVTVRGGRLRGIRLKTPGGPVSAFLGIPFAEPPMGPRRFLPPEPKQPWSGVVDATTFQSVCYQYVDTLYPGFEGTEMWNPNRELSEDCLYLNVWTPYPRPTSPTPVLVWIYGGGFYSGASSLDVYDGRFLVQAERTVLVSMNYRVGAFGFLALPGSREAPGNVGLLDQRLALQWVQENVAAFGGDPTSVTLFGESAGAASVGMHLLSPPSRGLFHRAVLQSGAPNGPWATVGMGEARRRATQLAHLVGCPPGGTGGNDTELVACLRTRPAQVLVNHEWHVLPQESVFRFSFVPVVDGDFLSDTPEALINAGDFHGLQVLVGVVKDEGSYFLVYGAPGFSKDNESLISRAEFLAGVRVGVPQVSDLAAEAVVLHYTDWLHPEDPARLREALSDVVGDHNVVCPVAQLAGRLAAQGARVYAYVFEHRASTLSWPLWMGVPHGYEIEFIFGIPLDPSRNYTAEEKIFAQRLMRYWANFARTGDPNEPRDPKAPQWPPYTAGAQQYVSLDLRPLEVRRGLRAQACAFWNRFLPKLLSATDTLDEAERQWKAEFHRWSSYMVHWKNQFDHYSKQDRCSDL

CCCCc1cccc(OC(=O)NC)c1
Kinact [1]: 535 M⁻¹ s⁻¹ | apparent second-order inhibition rate constant ki [2]: 12400 M⁻¹ s⁻¹ | LC50 (Anopheles gambiae [3]): 237 µg/mL (≈ 1140 µM) | Ratio Ki [4]: 23

CCC(C)(C)c1cccc(OC(=O)NC)c1
Kinact [1]: 13100 M⁻¹ s⁻¹ | apparent second-order inhibition rate constant ki [2]: 127000 M⁻¹ s⁻¹ | LC50 (Anopheles gambiae [3]): 115 µg/mL (≈ 520 µM) | Ratio Ki [4]: 9.7

CNC(=O)Oc1cccc2c1OC(C)(C)O2 [BENDIOCARB]
LD50 (Anopheles gambiae [5]): 0.74 ng | Kinact [1]: 1850 M⁻¹ s⁻¹ | apparent second-order inhibition rate constant ki [2]: 14000 M⁻¹ s⁻¹ | LC50 (Anopheles gambiae [3]): 16 µg/mL (≈ 71.7 µM) | Ratio Ki [4]: 7.6 | inhibition [6]: 49%

CNC(=O)Oc1ccccc1OC(C)C [PROPOXUR]
LD50 (Anopheles gambiae [5]): 3.2 ng | Kinact [1]: 283 M⁻¹ s⁻¹ | apparent second-order inhibition rate constant ki [2]: 4430 M⁻¹ s⁻¹ | LC50 (Anopheles gambiae [3]): 39 µg/mL (≈ 186 µM) | Ratio Ki [4]: 16 | inhibition [6]: 49%

CCC(CC)CSc1ccccc1OC(=O)NC
LD50 (Anopheles gambiae [5]): 10 ng | Activity (Anopheles gambiae [7]): 27% | Kinact [1]: 242 M⁻¹ s⁻¹ | apparent second-order inhibition rate constant ki [2]: 30800 M⁻¹ s⁻¹ | Ratio Ki [4]: 130

CNC(=O)Oc1ccccc1OCC(C)C
LD50 (Anopheles gambiae [5]): 19 ng | Kinact [1]: 10.8 M⁻¹ s⁻¹ | apparent second-order inhibition rate constant ki [2]: 880 M⁻¹ s⁻¹ | LC50 (Anopheles gambiae [3]): 290 µg/mL (≈ 1300 µM) | Ratio Ki [4]: 81

CCC(CC)COc1ccccc1OC(=O)NC
LD50 (Anopheles gambiae [5]): 81 ng | Activity (Anopheles gambiae [7]): 27% | Kinact [1]: 8 M⁻¹ s⁻¹ | apparent second-order inhibition rate constant ki [2]: 4250 M⁻¹ s⁻¹ | Ratio Ki [4]: 530

CCN(C)C(=O)Oc1cccc([C@H](C)N(C)C)c1
Selectivity ratio [8]: 1500

C=C(C)COc1ccccc1OC(=O)NC
Kinact [1]: 12.3 M⁻¹ s⁻¹ | apparent second-order inhibition rate constant ki [2]: 1040 M⁻¹ s⁻¹ | Ratio Ki [4]: 84

CNC(=O)Oc1ccccc1SCC(C)C
LD50 (Anopheles gambiae [5]): 10 ng | Kinact [1]: 108 M⁻¹ s⁻¹ | apparent second-order inhibition rate constant ki [2]: 8770 M⁻¹ s⁻¹ | LC50 (Anopheles gambiae [3]): 212 µg/mL (≈ 886 µM) | Ratio Ki [4]: 81

CCC(CC)CCc1ccccc1OC(=O)NC
Kinact [1]: 12.5 M⁻¹ s⁻¹ | apparent second-order inhibition rate constant ki [2]: 1260 M⁻¹ s⁻¹ | Ratio Ki [4]: 100

CCC(C)(c1cccc(OC(=O)NC)c1)C(F)(F)F (racemic)
Kinact [1]: 6250 M⁻¹ s⁻¹ | apparent second-order inhibition rate constant ki [2]: 54500 M⁻¹ s⁻¹ | LC50 (Anopheles gambiae [3]): 68 µg/mL (≈ 247 µM) | Ratio Ki [4]: 8.7

CCC(CC)COc1cccc(OC(=O)NC)c1
Kinact [1]: 83.3 M⁻¹ s⁻¹ | apparent second-order inhibition rate constant ki [2]: 480 M⁻¹ s⁻¹ | Ratio Ki [4]: 5.8

CNC(=O)Oc1ccccc1
Kinact [1]: 3.33 M⁻¹ s⁻¹ | apparent second-order inhibition rate constant ki [2]: 45.8 M⁻¹ s⁻¹ | Ratio Ki [4]: 13

CNC(=O)Oc1ccccc1OCC1CCCC1
Kinact [1]: 4.67 M⁻¹ s⁻¹ | apparent second-order inhibition rate constant ki [2]: 163 M⁻¹ s⁻¹ | Ratio Ki [4]: 36

CCC(C)COc1ccccc1OC(=O)NC (racemic)
LD50 (Anopheles gambiae [5]): 33 ng | Kinact [1]: 9.67 M⁻¹ s⁻¹ | apparent second-order inhibition rate constant ki [2]: 2080 M⁻¹ s⁻¹ | LC50 (Anopheles gambiae [3]): 445 µg/mL (≈ 1880 µM) | Ratio Ki [4]: 216

CC[Si](C)(C)c1cccc(OC(=O)NC)c1
LD50 (Anopheles gambiae [5]): 8 ng | Kinact [1]: 1830 M⁻¹ s⁻¹ | apparent second-order inhibition rate constant ki [2]: 25200 M⁻¹ s⁻¹ | LC50 (Anopheles gambiae [3]): 169 µg/mL (≈ 712 µM) | Ratio Ki [4]: 14

CCCC(C)(C)c1cccc(OC(=O)NC)c1
Kinact [1]: 22700 M⁻¹ s⁻¹ | apparent second-order inhibition rate constant ki [2]: 112000 M⁻¹ s⁻¹ | LC50 (Anopheles gambiae [3]): 236 µg/mL (≈ 1000 µM) | Ratio Ki [4]: 4.9

CNC(=O)Oc1cccc(CC(C)C)c1
Kinact [1]: 91.7 M⁻¹ s⁻¹ | apparent second-order inhibition rate constant ki [2]: 2580 M⁻¹ s⁻¹ | Ratio Ki [4]: 28

C=C(C)CSc1ccccc1OC(=O)NC
LD50 (Anopheles gambiae [5]): 12 ng | Kinact [1]: 125 M⁻¹ s⁻¹ | apparent second-order inhibition rate constant ki [2]: 6900 M⁻¹ s⁻¹ | LC50 (Anopheles gambiae [3]): 317 µg/mL (≈ 1340 µM) | Ratio Ki [4]: 55

CNC(=O)Oc1cccc(C)c1 [METOLCARB]
Kinact [1]: 8.67 M⁻¹ s⁻¹ | apparent second-order inhibition rate constant ki [2]: 287 M⁻¹ s⁻¹ | LC50 (Anopheles gambiae [3]): 712 µg/mL (≈ 4310 µM) | Ratio Ki [4]: 33

CCC(C)CSc1ccccc1OC(=O)NC (racemic)
Kinact [1]: 280 M⁻¹ s⁻¹ | apparent second-order inhibition rate constant ki [2]: 13400 M⁻¹ s⁻¹ | Ratio Ki [4]: 48

CNC(=O)Oc1cccc(C(C)(C)C(F)(F)F)c1
Kinact [1]: 2320 M⁻¹ s⁻¹ | apparent second-order inhibition rate constant ki [2]: 26300 M⁻¹ s⁻¹ | LC50 (Anopheles gambiae [3]): 61 µg/mL (≈ 233 µM) | Ratio Ki [4]: 11

C[N+](C)(C)CCCCCCCCCCCCCCCCCCSS(C)(=O)=O
inhibition [9]: > 95%

CNC(=O)Oc1ccccc1OCC1CCCCC1
Kinact [1]: 3.5 M⁻¹ s⁻¹ | apparent second-order inhibition rate constant ki [2]: 8 M⁻¹ s⁻¹ | Ratio Ki [4]: 2.3

CNC(=O)Oc1cccc(CCC(C)C)c1
Kinact [1]: 86.7 M⁻¹ s⁻¹ | apparent second-order inhibition rate constant ki [2]: 4530 M⁻¹ s⁻¹ | LC50 (Anopheles gambiae [3]): 342 µg/mL (≈ 1550 µM) | Ratio Ki [4]: 53

CNC(=O)Oc1ccccc1C
Kinact [1]: 4 M⁻¹ s⁻¹ | apparent second-order inhibition rate constant ki [2]: 21.8 M⁻¹ s⁻¹ | Ratio Ki [4]: 5.4

CNC(=O)Oc1cccc(C(C)C)c1
Kinact [1]: 6380 M⁻¹ s⁻¹ | apparent second-order inhibition rate constant ki [2]: 54500 M⁻¹ s⁻¹ | Ratio Ki [4]: 8.5

CNC(=O)Oc1cccc([Si](C)(C)C)c1
Kinact [1]: 1130 M⁻¹ s⁻¹ | apparent second-order inhibition rate constant ki [2]: 10800 M⁻¹ s⁻¹ | Ratio Ki [4]: 9.6

CCCc1cccc(OC(=O)NC)c1
Kinact [1]: 1060 M⁻¹ s⁻¹ | apparent second-order inhibition rate constant ki [2]: 14700 M⁻¹ s⁻¹ | LC50 (Anopheles gambiae [3]): 41 µg/mL (≈ 212 µM) | Ratio Ki [4]: 14

CNC(=O)Oc1cccc(C(C)(C)C)c1
LD50 (Anopheles gambiae [5]): 4.5 ng | Kinact [1]: 2100 M⁻¹ s⁻¹ | apparent second-order inhibition rate constant ki [2]: 25200 M⁻¹ s⁻¹ | LC50 (Anopheles gambiae [3]): 37 µg/mL (≈ 179 µM) | Ratio Ki [4]: 12

CCC(C)(CC)c1cccc(OC(=O)NC)c1
Kinact [1]: 9220 M⁻¹ s⁻¹ | apparent second-order inhibition rate constant ki [2]: 88000 M⁻¹ s⁻¹ | Ratio Ki [4]: 9.5 | Activity (Anopheles gambiae [10]): 72%

CNC(=O)Oc1cccc2c1OC(C)(C)C2 [CARBOFURAN]
LD50 (Anopheles gambiae [5]): 0.85 ng | Kinact [1]: 7130 M⁻¹ s⁻¹ | apparent second-order inhibition rate constant ki [2]: 43700 M⁻¹ s⁻¹ | LC50 (Anopheles gambiae [3]): 16 µg/mL (≈ 72.3 µM) | Ratio Ki [4]: 6.1 | inhibition [6]: 49%

CNC(=O)Oc1ccccc1SC
Kinact [1]: 85 M⁻¹ s⁻¹ | apparent second-order inhibition rate constant ki [2]: 1150 M⁻¹ s⁻¹ | Ratio Ki [4]: 14

CNC(=O)Oc1cccc2ccccc12
inhibition [6]: 49%

CCC(C)c1cccc(OC(=O)NC)c1 (racemic)
LD50 (Anopheles gambiae [5]): 1.6 ng | Kinact [1]: 31800 M⁻¹ s⁻¹ | apparent second-order inhibition rate constant ki [2]: 167000 M⁻¹ s⁻¹ | LC50 (Anopheles gambiae [3]): 31 µg/mL (≈ 150 µM) | Ratio Ki [4]: 5.3
